Measurements collected from several papers.
Each line is one published result; the experiments were not run side by side.
Target: Carbonic anhydrase 2 (CA2, Homo sapiens, UniProt P00918)
Effect on: enzyme activity
Action: inhibitor
Method: absorbance

NS(=O)(=O)c1cccc(Nc2nc(-c3cc4cc(Br)ccc4oc3=O)cs2)c1 has an IC50 of 680 nM.
CC1=C(/C=C/C(C)=C/C=C/C(C)=C\C(=O)O)C(C)(C)CCC1 gave an IC50 of 10900 nM (pH 7.4).
With OC1CCN(c2ccc(/C=N/NC(=S)NC3CCCCC3)cc2)CC1 the IC50 was 465 nM.
The IC50 of C[C@H]1c2cccc(O)c2C(=O)C2=C(O)[C@]3(O)C(=O)C(C(N)=O)=C(O)[C@@H](N(C)C)[C@@H]3[C@@H](O)[C@@H]21 is reported as 14200 nM (pH 7.4).
CN1CCN(c2nc(-c3cc4cc(Br)ccc4oc3=O)cs2)CC1 gave an IC50 of 4120 nM.
The IC50 of NS(=O)(=O)c1ccc(-c2ccc(Nc3ccc(Cl)cc3)cc2)cc1 is reported as 2110 nM.
Cc1cccc(C)c1NC(=S)N/N=C/c1ccc(N2CCC(O)CC2)cc1 has an IC50 of 424 nM.
OCCOCCN1CCN(C(c2ccccc2)c2ccc(Cl)cc2)CC1 (centres unmarked) has an IC50 of 18200 nM (pH 7.4).
With CS(=O)(=O)Nc1ccc(Nc2nc(-c3cc4cc(Br)ccc4oc3=O)cs2)cc1Oc1ccccc1 the IC50 was 380 nM.
OC1CCN(c2ccc(/C=N/NC(=S)NCCc3ccccc3)cc2)CC1 gave an IC50 of 641 nM.
For NS(=O)(=O)c1ccc(-c2ccc(Nc3ccc(F)c(Cl)c3)cc2)cc1, the IC50 was 380 nM.
